Screening results: PubChem BioAssay, several laboratories
Only some compounds are listed: those with a hit (about 2.1% of all), similar ones and a draw of the others.
KLK5 inh = human KLK5 protease inhibitors, primary screen, biochemical, 1536-well; recombinant hK5, fluorogenic AMC substrate cleavage; inhibition, % at 5 µM; 210,000 compounds, 0.59% hits; Kallikrein-5 (Homo sapiens), Q9Y337;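 active means inhibition of 40% or more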
Thrombin inh = human alpha-thrombin inhibitors, primary screen, counter-screen for coagulation protease inhibitor project, biochemical, 1536-well, fluorogenic AMC substrate; AID 1046, 2008; 220,000 compounds, 0.26% hits; Prothrombin (Homo sapiens), P00734; inhibition, % at 5 µM; Boc-VPR-AMC fluorogenic substrate cleavage;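 active means inhibition at or above 40%; inactive means inhibition below 40%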
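Assay system: human alpha-thrombin enzyme. Reagent: Boc-VPR-AMC substrate, 15 µM final. Compound dosing: one concentration per compound, 5 µM, with 0.2% DMSO. Incubation: room-temperature reaction. Technique: AMC fluorescence, 355/460 nm. Measure: % inhibition relative to enzyme controls and enzyme-free blanks.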
FXIIa inh = human FXIIa protease inhibitors, primary screen, biochemical, 1536-well; AID 800, 2007; 220,000 compounds, 0.3% hits; purified FXIIa, Boc-QGR-AMC fluorogenic substrate, 2 h; Coagulation factor XII (Homo sapiens), P00748; inhibition, % at 5 µM; in the data active means inhibition above about 40%
FXIa inh 1536 = human FXIa protease inhibitors, primary screen, biochemical, 1536-well. Coagulation factor XI (Homo sapiens), P03951. purified FXIa, Boc-Glu-Ala-Arg-AMC fluorogenic substrate. inhibition, % at 5 µM. 220,000 compounds, 0.14% hits;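 active means inhibition of at least 40%; inactive means inhibition below 40%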;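 further: fluorescence of freed AMC excited at 355 nm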
Target sequence (P03951 19-387 limits assumed): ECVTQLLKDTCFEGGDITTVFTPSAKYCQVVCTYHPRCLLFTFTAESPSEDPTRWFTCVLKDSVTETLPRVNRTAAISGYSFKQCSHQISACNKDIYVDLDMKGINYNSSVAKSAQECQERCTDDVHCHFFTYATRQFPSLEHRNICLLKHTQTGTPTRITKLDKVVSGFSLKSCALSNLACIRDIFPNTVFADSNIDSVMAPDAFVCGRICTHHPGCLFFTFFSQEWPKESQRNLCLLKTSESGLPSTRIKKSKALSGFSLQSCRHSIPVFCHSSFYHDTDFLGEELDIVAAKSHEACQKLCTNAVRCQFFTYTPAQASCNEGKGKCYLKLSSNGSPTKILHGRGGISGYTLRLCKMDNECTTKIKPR
Target sequence (P03951 388-625 limits assumed): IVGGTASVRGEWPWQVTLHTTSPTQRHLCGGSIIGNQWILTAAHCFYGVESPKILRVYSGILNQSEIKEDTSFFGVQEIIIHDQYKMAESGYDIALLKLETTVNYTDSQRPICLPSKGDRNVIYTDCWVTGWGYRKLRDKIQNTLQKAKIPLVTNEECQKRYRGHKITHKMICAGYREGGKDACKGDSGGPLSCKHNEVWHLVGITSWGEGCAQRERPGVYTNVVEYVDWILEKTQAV
EP2 modulator = EP2 receptor modulators, cAMP readout, primary screen, cell-based, HTRF cAMP, PGE2 stimulation | induction, % at 25 µM | EP2-expressing cells, cAMP HTRF FRET, PGE2 co-stimulation | 260,000 compounds, 0.83% hits | AID 940, 2007;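 active means compounds whose cAMP rise, as percent of the full-agonist control response, exceeds 60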;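 further: rat C6 glioma line stably carrying human EP2 under a CMV promoter; the protocol text gives 20 µM as final concentration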
EP2 antag = human EP2 receptor antagonists, primary screen, TR-FRET cAMP, C6 glioma cells; Prostaglandin E2 receptor EP2 subtype (Homo sapiens), P43116; C6 glioma cells expressing human EP2; cells stimulated with saturating PGE2; inhibition, % at 25 µM; 260,000 compounds, 0.52% hits; AID 1422, 2008;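 active means percent inhibition above 40 after rounding to a whole number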;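 further: rat C6 glioma host cells with rolipram phosphodiesterase inhibitor present; the protocol text gives 20 µM as final concentration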
EP2 cAMP induct = cAMP induction in EP2, EP4, beta2-AR and parental cells, confirmation, counter-screen for EP2 modulator project, cell-based, five parallel assays, C6 glioma, HEK293. cAMP HTRF induction; plus low (about EC15) PGE2 agonist. shares compounds with EP2 modulator. 1,300 compounds, 47% hits. calls only at 20 µM (by protocol);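 active means cAMP induction above 50% in the main assay while under 30% in all four parallel counter assays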;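 further: rat C6 glioma cells stably expressing human EP2 receptor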
Of the large screens only hits and unclear results are named; the others gave an inactive call (follow-up assays come after a bar, where shown); ! = a repeat was not active.

CCn1c(SCC(=O)N2CCCC2)nnc1-c1cccs1	none (no result: KLK5 inh, Thrombin inh, FXIIa inh, FXIa inh 1536)
Oc1ccccc1-c1nc(N2CCCC2)c2ccccc2n1	EP2 modulator 75 | EP2 cAMP induct inactive
Cc1c(C(=O)N2CCC(C(N)=O)CC2)sc(N)c1C#N	KLK5 inh 107, Thrombin inh 104
Cc1cc2cc(C(c3nnnn3Cc3ccccc3)N3CCC(O)CC3)c(=O)[nH]c2cc1C (stereo not given)	none (no result: KLK5 inh, Thrombin inh, FXIIa inh, FXIa inh 1536)
CCOC(=O)C1=NN(c2cccc(C)c2)C2(S1)SC(C(C)=O)=C(C)N2c1ccccc1 (stereo not given)	EP2 modulator 78 | EP2 cAMP induct active
CCOC(=O)C1=NN(c2ccc(C)cc2)C2(S1)SC(C(C)=O)=C(C)N2c1ccccc1 (stereo not given)	EP2 modulator 74 | EP2 cAMP induct active
COc1ccc([C@@H]2C[C@H](OC(=O)c3cscn3)C(=O)N2C)cc1	none (no result: KLK5 inh, Thrombin inh, FXIIa inh, FXIa inh 1536, EP2 antag)
CCSc1cc(N2CCOCC2)nc(-c2ccc(Cl)cc2)n1	EP2 modulator 76 | EP2 cAMP induct active
CN(C)CCN(Cc1cc(Cl)c(O)c(Cl)c1)Cc1cccs1	none (no result: KLK5 inh, Thrombin inh, FXIIa inh, FXIa inh 1536)
COc1ccc(-n2c(CCC(=O)O)ccc2-c2ccccc2)cc1	none
CCOc1nc(C)cc(C)c1S(=O)(=O)c1ccc(Cl)cc1	EP2 modulator 81 | EP2 cAMP induct active
CC(=O)c1ccc(NC(=O)c2ccc(CNc3c(N4CCCC4)c(=O)c3=O)cc2)cc1	none
Cn1c(=O)c(NC2CCCCC2)c2c3c(cccc31)C(=O)c1ccccc1-2	EP2 modulator 65 | EP2 cAMP induct active
COc1ccc(-c2cc(C(F)(F)F)nc(N3CCOCC3)n2)cc1OC	EP2 modulator 69.7 | EP2 cAMP induct active
CCOC(=O)c1c(NC(=O)c2ccc(Br)o2)sc(C)c1CC	EP2 modulator 74 | EP2 cAMP induct active
O=C(NCCCN=C1NS(=O)(=O)c2ccccc21)c1ccco1	none
CCOc1ccccc1NC1c2ccccc2C(=O)N1c1ccc(C)cn1 (stereo not given)	EP2 modulator 80.7 | EP2 cAMP induct inactive
O=C(CN1CCCC1)Nc1ccccc1C(=O)c1ccccc1	none
COCCn1nnnc1CN(Cc1ccc(OC)cc1)Cc1cc2c(C)cc(C)cc2[nH]c1=O	none (no result: KLK5 inh, Thrombin inh, FXIIa inh, FXIa inh 1536)
C=CCSc1nc2ccccc2c(=O)n1Cc1ccco1	EP2 modulator 70.1 (no result: KLK5 inh, Thrombin inh, FXIIa inh, FXIa inh 1536) | EP2 cAMP induct inactive
CCOc1ccc(N=C2NN=C(c3cc(C)n(CC4CCCO4)c3C)CS2)cc1 (stereo not given)	KLK5 inh 45
COC(=O)c1c(NC(=O)c2ccc(Br)s2)sc2c1CCC2	FXIIa inh 55, EP2 modulator 67 | EP2 cAMP induct inactive
Cc1ccc(Nc2nc(N)c([N+](=O)[O-])c(NCc3ccccc3)n2)cc1	EP2 modulator 74.1
Cc1ccc(NC(=O)CN2CCC(n3nnc4ccccc43)CC2)cc1Cl	none (no result: KLK5 inh, Thrombin inh, FXIIa inh, FXIa inh 1536)
Cc1ccc2nc(Cl)nc(-c3ccccc3)c2c1	none
O=C(NCc1ccco1)C1CC(c2ccccc2O)=NO1 (stereo not given)	none
O=C(O)CC(=O)Nc1ccccc1C(=O)O	FXIIa inh 68.3
CCCc1cc(-c2[nH]ncc2-c2ccc3c(c2)OCCCO3)c(O)cc1OC	none
CC1(c2cc([N+](=O)[O-])cc([N+](=O)[O-])c2)CC(C)(C)N(C(=O)c2ccccc2)c2ccccc21 (stereo not given)	EP2 modulator 74.1 | EP2 cAMP induct inactive
COCC(=O)Nc1sc2c(c1C(=O)OC)CCC(C)C2 (stereo not given)	EP2 modulator 70! | EP2 cAMP induct inactive
CCOC(=O)C1=NNC2(CC(=O)N(c3cccc(C)c3)C2=O)C1 (stereo not given)	none
CCOC(=O)c1c(NC(=O)c2ccco2)sc2c1CCCCC2	EP2 modulator 79 | EP2 cAMP induct active
O=C(Nc1ccccc1Sc1ccccc1)c1ccc(F)cc1	EP2 modulator 72 | EP2 cAMP induct active
COCC(=O)Nc1sc2c(c1C(=O)OC)C(C(=O)OC)CC2 (stereo not given)	none
CCCOc1ccc(N2CC(C(=O)Nc3ncccc3C)CC2=O)cc1 (stereo not given)	none
Cn1c(=O)[nH]c(=O)c2c1nc(CN1CCN(c3ccc(F)cc3)CC1)n2CCCc1ccccc1	none
Cn1c(=O)[nH]c(=O)c2c1nc(CN1CCN(c3ccccc3F)CC1)n2CCCc1ccccc1	EP2 modulator 85.4 | EP2 cAMP induct inactive
CCCn1cnc2sc(CC)cc2c1=O	none | EP2 cAMP induct inactive
CCOC(=O)C1=C(N)OC2=C(C(=O)CC(C)(C)C2)C1c1ccc(F)cc1 (stereo not given)	none (no result: KLK5 inh, Thrombin inh, FXIIa inh, FXIa inh 1536)
Nc1nc(N)c2[nH]cnc2n1 (tested in a mixture with another compound)	none (no result: KLK5 inh, Thrombin inh, FXIIa inh, FXIa inh 1536)
C=CCNc1nc(SCC=C)nc2ccsc12	none (no result: EP2 antag)
COc1ccccc1C(NC(=O)C1CCC(OC)CC1)c1nccn1C (stereo not given)	none (no result: KLK5 inh, Thrombin inh, FXIIa inh, FXIa inh 1536, EP2 antag)
Cn1c(N2CCC(C(=O)NC3CC3)CC2)nc2ccccc21	none (no result: KLK5 inh, Thrombin inh, FXIIa inh, FXIa inh 1536)
Cc1ccc(C(=O)Nc2ccccc2Sc2ccccc2)cc1	none
CC[C@H](Cn1nc(-c2ccc(F)c(F)c2)ccc1=O)NC(=O)C1CCCCC1	none (no result: KLK5 inh, Thrombin inh, FXIIa inh, FXIa inh 1536, EP2 antag)
CCOC(=O)c1c(NC(=O)c2cccs2)sc2c1CCCC2	none | EP2 cAMP induct inactive
COc1ccc(CCNC(=O)c2c(O)c3cc(OC)c(OC)cc3[nH]c2=O)cc1	none (no result: KLK5 inh, Thrombin inh, FXIIa inh, FXIa inh 1536)
C=C(C)Cn1c(C)cc(C)c(S(=O)(=O)c2ccc(C)cc2)c1=O	EP2 modulator 87 | EP2 cAMP induct active
Cc1ccc(S(=O)(=O)N2c3ccccc3OCC2C(C)(C)C)cc1 (stereo not given)	EP2 modulator 88.5 | EP2 cAMP induct active
CCOCC(=O)Nc1cc(C(F)(F)F)ccc1Oc1cccc(Br)c1	EP2 modulator 65 | EP2 cAMP induct active
Cn1cnnc1SCc1nc2ccccc2[nH]1	none (no result: KLK5 inh, Thrombin inh, FXIIa inh, FXIa inh 1536)
CCCNC(=O)c1noc2c1CCc1cc(OC)ccc1-2	none
CCOC(=O)c1c(NC(=O)Cc2cccs2)sc2c1CCCC2	none
COc1ccc(-c2cc(-c3n[nH]c(=S)n3-c3cccc4ccccc34)[nH]n2)cc1	EP2 modulator 67 | EP2 cAMP induct inactive
